# Data published in ChEMBL document CHEMBL4706590, “Design and characterization of cereblon-mediated androgen receptor proteolysis-targeting chimeras” (Eur J Med Chem, 2020).
# Active and inactive are the calls of the source. The rule behind the calls is not given here.
# Experiments:
# [1] = biological target: T1, Protein cereblon/Androgen receptor (Homo sapiens, UniProt P10275+Q96SW2); assay: Protac activity at CRBN/AR in human LNCaP cells assessed as AR degradation at 0.1 to 10 uM Western blotting analysis relative to control; assay type: cell-based; details: dose 0.1-10 µM
# Summary of the method: (§1)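 LNCaP (IMDM) or 22RV1 (RPMI 1640) cells with 10% FBS at 37 °C, 5% CO2, treated with DMSO vehicle as control. Cells lysed in RIPA buffer (50 mM Tris-HCl pH 7.5, 150 mM NaCl, 1% Triton X-100, 0.1% SDS, 0.5% deoxycholate, protease inhibitors). Protein quantified by Bradford assay. Immunoblotted for AR with tubulin as loading control, HRP chemiluminescence detection.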
# Target sequence in this assay (P10275 whole entry, looked up): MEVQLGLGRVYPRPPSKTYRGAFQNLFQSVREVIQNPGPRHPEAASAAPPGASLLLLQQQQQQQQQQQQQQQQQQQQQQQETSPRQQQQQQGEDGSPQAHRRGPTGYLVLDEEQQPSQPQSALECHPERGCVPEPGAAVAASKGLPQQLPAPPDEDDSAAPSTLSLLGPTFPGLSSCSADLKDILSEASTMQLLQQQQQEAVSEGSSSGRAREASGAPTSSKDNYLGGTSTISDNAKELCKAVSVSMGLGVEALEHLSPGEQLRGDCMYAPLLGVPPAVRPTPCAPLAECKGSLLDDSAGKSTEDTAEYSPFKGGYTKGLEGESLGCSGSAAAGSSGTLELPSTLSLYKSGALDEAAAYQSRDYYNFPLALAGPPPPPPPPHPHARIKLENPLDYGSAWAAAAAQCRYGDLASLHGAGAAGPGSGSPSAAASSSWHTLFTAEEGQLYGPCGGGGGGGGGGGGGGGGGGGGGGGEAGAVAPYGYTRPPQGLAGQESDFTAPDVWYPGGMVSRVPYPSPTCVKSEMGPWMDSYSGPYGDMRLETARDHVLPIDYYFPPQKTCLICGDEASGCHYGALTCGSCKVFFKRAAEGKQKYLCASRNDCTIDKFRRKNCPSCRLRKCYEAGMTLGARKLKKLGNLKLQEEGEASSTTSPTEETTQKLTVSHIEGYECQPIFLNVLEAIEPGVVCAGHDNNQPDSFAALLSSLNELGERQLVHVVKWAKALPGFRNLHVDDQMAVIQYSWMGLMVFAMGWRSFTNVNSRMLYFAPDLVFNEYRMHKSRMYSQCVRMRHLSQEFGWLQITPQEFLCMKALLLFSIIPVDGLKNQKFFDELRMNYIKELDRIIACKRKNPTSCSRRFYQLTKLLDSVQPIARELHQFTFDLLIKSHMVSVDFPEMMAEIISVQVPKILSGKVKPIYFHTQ
# Target sequence in this assay (Q96SW2 whole entry, looked up): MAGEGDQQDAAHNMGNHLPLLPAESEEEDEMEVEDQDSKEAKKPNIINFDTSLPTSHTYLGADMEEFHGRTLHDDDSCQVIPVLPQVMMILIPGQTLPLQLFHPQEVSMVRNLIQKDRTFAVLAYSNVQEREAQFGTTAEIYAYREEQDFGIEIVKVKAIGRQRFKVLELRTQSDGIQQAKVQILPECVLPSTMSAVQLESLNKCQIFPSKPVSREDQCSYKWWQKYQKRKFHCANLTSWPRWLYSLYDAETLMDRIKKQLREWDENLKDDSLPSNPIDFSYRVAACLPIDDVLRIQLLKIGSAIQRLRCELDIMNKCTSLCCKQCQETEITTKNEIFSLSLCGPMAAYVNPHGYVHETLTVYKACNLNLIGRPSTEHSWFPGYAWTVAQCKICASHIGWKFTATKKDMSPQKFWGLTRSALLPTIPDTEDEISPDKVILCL
# [2] = biological target: T1, Protein cereblon/Androgen receptor; assay: Protac activity at CRBN/AR in human LNCaP cells assessed as AR degradation at 0.1 uM by western blotting analysis relative to control; assay type: cell-based; summary of the method: as §1
# Target sequence in this assay (P10275 whole entry, looked up): as the sequence (P10275 whole entry, looked up) above
# Target sequence in this assay (Q96SW2 whole entry, looked up): as the sequence (Q96SW2 whole entry, looked up) above
# [3] = biological target: T1, Protein cereblon/Androgen receptor; assay: Protac activity at CRBN/AR in human LNCaP cells assessed as AR degradation at 1 uM by Western blotting analysis relative to control; assay type: cell-based; summary of the method: as §1
# Target sequence in this assay (P10275 whole entry, looked up): as the sequence (P10275 whole entry, looked up) above
# Target sequence in this assay (Q96SW2 whole entry, looked up): as the sequence (Q96SW2 whole entry, looked up) above
# [4] = biological target: T1, Protein cereblon/Androgen receptor; assay: Protac activity at CRBN/AR in human LNCaP cells assessed as AR degradation at 10 uM by Western blotting analysis relative to control; assay type: cell-based; summary of the method: as §1
# Target sequence in this assay (P10275 whole entry, looked up): as the sequence (P10275 whole entry, looked up) above
# Target sequence in this assay (Q96SW2 whole entry, looked up): as the sequence (Q96SW2 whole entry, looked up) above
# LNCaP = assay: Antiproliferative activity against human LNCaP cells assessed as reduction in cell viability after 6 days by CellTiter-Glo assay; assay type: functional; details: 144 h, time 6 day
# Summary of the method: (§2)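 LNCaP seeded at 1.5 × 10³ and VCaP at 4 × 10³ cells per well in 96-well plates. Cells grown in IMDM with 10% FBS and antibiotic-antimycotic at 37 °C, 5% CO2, with DMSO as vehicle. IC50 from nonlinear regression of log(inhibitor) versus response.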
# VCaP [5] = assay: Antiproliferative activity against human VCaP cells assessed as reduction in cell viability after 6 days by CellTiter-Glo assay; assay type: functional; details: 144 h, time 6 day; summary of the method: as §2
# [6] = biological target: T1, Protein cereblon/Androgen receptor; assay: Protac activity at CRBN/AR in human LNCaP cells assessed as AR degradation after 24 hrs by Western blotting analysis; assay type: cell-based; summary of the method: as §1
# Target sequence in this assay (P10275 whole entry): as the sequence (P10275 whole entry, looked up) above
# Target sequence in this assay (Q96SW2 whole entry): as the sequence (Q96SW2 whole entry, looked up) above
# [7] = biological target: T1, Protein cereblon/Androgen receptor; assay: Protac activity at CRBN/AR in human LNCaP cells assessed as maximum degradation of AR by Western blotting analysis relative to control; assay type: cell-based; details: time 24.0 hrs; summary of the method: as §1
# Target sequence in this assay (P10275 whole entry, looked up): as the sequence (P10275 whole entry, looked up) above
# Target sequence in this assay (Q96SW2 whole entry, looked up): as the sequence (Q96SW2 whole entry, looked up) above
# [8] = biological target: T1, Protein cereblon/Androgen receptor; assay: Protac activity at CRBN/AR in human 22RV1 cells assessed as maximum degradation of AR at 1 uM by Western blotting analysis relative to control; assay type: cell-based; summary of the method: as §1
# Target sequence in this assay (P10275 whole entry, looked up): as the sequence (P10275 whole entry, looked up) above
# Target sequence in this assay (Q96SW2 whole entry, looked up): as the sequence (Q96SW2 whole entry, looked up) above
# [9] = biological target: T1, Protein cereblon/Androgen receptor; assay: Protac activity at CRBN/AR in human 22RV1 cells assessed as maximum degradation of AR-V7 splice variant at 10 uM by Western blotting analysis relative to control; assay type: cell-based; summary of the method: as §1
# [10] = biological target: T1, Protein cereblon/Androgen receptor; assay: Protac activity at CRBN/AR in human LNCaP cells assessed as AR degradation at 1 uM pretreated with protease inhibitor bortezomib by Western blotting analysis; assay type: cell-based; summary of the method: as §1
# [11] = biological target: T1, Protein cereblon/Androgen receptor; assay: Protac activity at CRBN/AR in human LNCaP cells assessed as AR degradation at 1 uM pretreated with neddylation inhibitor MLN4924 by Western blotting analysis; assay type: cell-based; summary of the method: as §1
# [12] = biological target: T1, Protein cereblon/Androgen receptor; assay: Protac activity at CRBN/AR in human LNCaP cells assessed as AR degradation at 1 uM after 4 hrs by Western blotting analysis relative to control; assay type: cell-based; summary of the method: as §1
# [13] = Metabolic stability in mouse liver microsomes assessed as compound remaining at 1 uM after 30 mins in presence of NADPH-regenerating system; assay type: ADME, Microsome; details: read-out: Stabilty
# Summary of the method: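 Mouse liver microsomes at 0.5 mg protein/mL in 100 mM PBS, pH 7.4. Reaction started with NADPH-regenerating solution (1.3 mM NADP+, 3.3 mM glucose-6-phosphate, 0.4 U/mL G6PDH, 3.3 mM MgCl2). Incubated 30 min at 37 °C, stopped with ice-cold acetonitrile, centrifuged. Percent remaining reported as mean ± SD, n = 3.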
# [14] = Tmax in ICR mouse at 5 mg/kg, ip by LC-MS/MS analysis; assay type: ADME, organism-based; details: in vivo
# Summary of the method: (§3)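 Male ICR mice, 7 weeks old. Single dose of 5 mg/kg IV or IP in 5% DMSO, 52% PEG400, 3% Tween 80 in water, or 30 mg/kg PO in 20% PEG400 and 3% Tween 80 in water. Retro-orbital blood sampled over time. Plasma protein-precipitated with acetonitrile (1:10) and analysed by LC-MS/MS. Parameters from noncompartmental analysis of mean data, n = 3.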
# [15] = Tmax in ICR mouse at 30 mg/kg, po by LC-MS/MS analysis; assay type: ADME, organism-based; details: in vivo; summary of the method: as §3
# [16] = Cmax in ICR mouse at 5 mg/kg, ip by LC-MS/MS analysis; assay type: ADME, organism-based; design: route intraperitoneal, dose 5 mg/kg; details: in vivo; summary of the method: as §3
# [17] = Cmax in ICR mouse at 30 mg/kg, po by LC-MS/MS analysis; assay type: ADME, organism-based; design: route oral, dose 30 mg/kg; details: in vivo; summary of the method: as §3
# [18] = Half life in ICR mouse at 5 mg/kg, iv by LC-MS/MS analysis; assay type: ADME, organism-based; details: in vivo; summary of the method: as §3
# [19] = Half life in ICR mouse at 5 mg/kg, ip by LC-MS/MS analysis; assay type: ADME, organism-based; details: in vivo; summary of the method: as §3
# [20] = AUCt in ICR mouse at 5 mg/kg, iv by LC-MS/MS analysis; assay type: ADME, organism-based; design: dose 5 mg/kg; details: in vivo; summary of the method: as §3
# [21] = AUCt in ICR mouse at 5 mg/kg, ip by LC-MS/MS analysis; assay type: ADME, organism-based; design: dose 5 mg/kg; details: in vivo; summary of the method: as §3
# [22] = AUCt in ICR mouse at 30 mg/kg, po by LC-MS/MS analysis; assay type: ADME, organism-based; design: dose 30 mg/kg; details: in vivo; summary of the method: as §3
# VCaP [23] = assay: Antitumor activity against human VCaP cells xenografted in SCID mouse assessed as reduction in tumor growth at 30 mg/kg, ip administered once daily for 10 days and measured every 1 to 3 days post treatment by caliper method; assay type: functional, organism-based; details: time 10.0 day
# Summary of the method: (§4)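 Male SCID mice (C.B-17/IcrCrj-scid) implanted subcutaneously in the right flank with 1.5×10⁷ VCaP cells mixed 1:1 with Matrigel. At about 130 mm³, mice dosed IP once daily for 10 days, vehicle 20% PEG400 + 3% Tween 80 in PBS. Tumours measured by caliper, volume = length × width² × 0.5. Body weight tracked alongside; Mann-Whitney U test, α = 0.01.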
# [24] = Toxicity in SCID mouse xenografted with human VCaP cells assessed as loss of body weight at 30 mg/kg, ip administered once daily for 10 days and measured every 1 to 3 days post treatment; assay type: organism-based; details: in vivo, 240 h, time 10 day; summary of the method: as §4
# [25] = Half life in ICR mouse at 30 mg/kg, po by LC-MS/MS analysis; assay type: ADME, organism-based; details: in vivo, 30 mg/kg; summary of the method: as §3
Activity [2] [%],Activity [3] [%],Activity [4] [%],"remaining at 0.5 h, 1 µM [13] [%]",Tmax [14] [h],Cmax [16] [ng/mL],half-life [18] [h],t1/2 [19] [h],AUC(0-t) [20] [ng·h/mL],AUCt [21] [ng·h/mL],Structure (SMILES),CC50 (LNCaP) [µM],CC50 (VCaP [5]) [µM],further results
,,,,,,,,,,CN1C(=O)CCC(n2nnc3ccc(N4CCC(C(=O)N5CCC6(CC5)CC(N5CCN(c7ccc(C(=O)N[C@H]8C(C)(C)[C@H](Oc9ccc(C#N)c(Cl)c9)C8(C)C)cc7)CC5)C6)CC4)cc3c2=O)C1=O (stereo partly specified),,,Activity [1]: inactive
85,93,95,96,0.03,2780,8.28,4.41,20700,1720,CC1(C)[C@H](NC(=O)c2ccc(N3CCN(C4CC5(CCN(C(=O)C6CCN(c7ccc8nnn(C9CCC(=O)NC9=O)c(=O)c8c7)CC6)CC5)C4)CC3)cc2)C(C)(C)[C@H]1Oc1ccc(C#N)c(Cl)c1 (stereo partly specified),0.098,0.044,"DC50 [6]: 0.0125 µM; Activity [7]: 93%; Activity [8]: 85%; Activity [9]: 34%; Activity [10]: inactive; Activity [11]: inactive; Activity [12]: 80%; Tmax ([15]; ICR, read-out: Tmax): 4 h; Cmax ([17]; ICR, read-out: Cmax): 110 ng/mL; AUC(0-t) ([22]; ICR): 530 ng·h/mL; Activity (VCaP [23]): Active; Activity [24]: Non-Toxic"
82,86,90,92.6,1.67,2010,4.35,4.24,4490,7490,CC1(C)[C@H](NC(=O)c2ccc(N3CCN(CCOC4CCN(C(=O)C5CN(c6ccc7nnn(C8CCC(=O)NC8=O)c(=O)c7c6)C5)CC4)CC3)cc2)C(C)(C)[C@H]1Oc1ccc(C#N)c(Cl)c1 (stereo partly specified),0.762,0.057,Tmax ([15]; 30 mg/kg): 0.7 h; Cmax [17]: 20 ng/mL; t1/2 [25]: 19.7 h; AUCt [22]: 150 ng·h/mL
